Activity calls are given as the source filed them. The rule behind the calls is not given here.
Key:
[1] = Antiproliferative activity against human WI38 cells incubated for 24 hrs by MTT assay; format: cell-based, WI-38; conditions: read-out: LD50
Summary of the method: (§1)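 Cells exposed to compounds at […]; viability read by MTT assay. LD50 derived from concentration-response. MDA-MB-468: triple-negative (ER-, PR-, HER2-) breast cancer. MCF-7: ER+, PR+, HER2- breast cancer. WI-38: non-cancerous lung fibroblasts. Selectivity index taken as WI-38 LD50 divided by cancer-cell LD50.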

[2] = test system: MCF7; experiment: Disruption of mitochondrial membrane potential in human MCF7 cells assessed as shift of fluorescence from red to green by JC1 staining based fluorescent microscopic method; format: functional, cell-based
Summary of the method: (§2)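 JC-1 staining with fluorescence imaging; mitochondrial permeability transition read as a red-to-green shift (fall in red/green ratio), quantified from images; H2O2 as positive control.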

[3] = test system: MDA-MB-468; experiment: Induction of apoptosis in human MDA-MB-468 cells assessed as increase in cleaved caspase-3 protein expression at 40 to 60 uM by Western blot analysis; format: functional, cell-based
[4] = test system: MDA-MB-468; experiment: Induction of apoptosis in human MDA-MB-468 cells assessed as increase in apoptotic cells incubated for 24 hrs by annexin V-FITC and PI staining based flow cytometric analysis; format: functional, cell-based
Summary of the method: (§3)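 Cells treated at 0, 20, 40 and 60 µM for 24 h, stained with Annexin V-FITC/PI and analysed by flow cytometry; apoptotic cell percentage quantified from dot plots.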

[5] = Selectivity index, ratio of LD50 for human WI38 cells to LD50 for human MDA-MB-468 cells; format: toxicity; conditions: WI38 cells and MDA-MB-468 cells, read-out: Selectivity Index
Summary of the method: (§4)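 MTT cytotoxicity after exposure to […] in MDA-MB-468, MCF-7 and WI-38 fibroblasts; LD50 determined per line; selectivity index calculated as WI-38 LD50 divided by cancer-cell LD50.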

[6] = test system: MDA-MB-468; experiment: Induction of DNA fragmentation in human MDA-MB-468 cells assessed as formation of polynuclear fragmentation at 40 to 60 uM incubated for 12 hrs by DAPI staining based fluorescence microscopic method; format: functional, cell-based
Summary of the method: (§5)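 Nuclear morphology by DAPI staining and fluorescence microscopy; apoptotic (fragmented, polynuclear) nuclei counted and expressed as percent apoptotic cells versus untreated control; H2O2 positive control.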

[7] = test system: MDA-MB-468; experiment: Induction of apoptosis in human MDA-MB-468 cells assessed as decrease in bcl2 protein expression at 40 to 60 uM by Western blot analysis; format: functional, cell-based
[8] = test system: MDA-MB-468; experiment: Induction of apoptosis in human MDA-MB-468 cells assessed as increase in bax protein expression at 40 to 60 uM by Western blot analysis; format: functional, cell-based
[9] = test system: MDA-MB-468; experiment: Antiproliferative activity against human MDA-MB-468 cells incubated for 24 hrs by MTT assay; format: functional; conditions: MDA-MB-468, 24 h, read-out: LD50 (the source's name); summary of the method: as §1
[10] = test system: MDA-MB-468; experiment: Induction of apoptosis in human MDA-MB-468 cells assessed as increase in apoptotic cells at 60 uM incubated for 24 hrs by annexin V-FITC and PI staining based flow cytometric analysis relative to control; format: functional; summary of the method: as §3
[11] = test system: MCF7; experiment: Induction of DNA fragmentation in human MCF7 cells assessed as apoptotic cells at 60 uM incubated for 12 hrs by DAPI staining based fluorescence microscopic method relative to control; format: functional; summary of the method: as §5
[12] = test system: MDA-MB-468; experiment: Disruption of mitochondrial membrane potential in human MDA-MB-468 cells assessed as shift of fluorescence from red to green by JC1 staining based fluorescent microscopic method; format: functional, cell-based; summary of the method: as §2
[13] = test system: MCF7; experiment: Induction of cell cycle arrest in human MCF7 cells assessed as increase in accumulation at sub G1 phase at 60 uM by PI staining based FACS analysis relative to control; format: functional
Summary of the method: (§6)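 Cells exposed to 20, 40 and 60 µM; cell cycle distribution by FACS, with sub-G1 population quantified as a measure of apoptosis.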

[14] = test system: MDA-MB-468; experiment: Induction of DNA fragmentation in human MDA-MB-468 cells assessed as apoptotic cells at 60 uM incubated for 12 hrs by DAPI staining based fluorescence microscopic method relative to control; format: functional; summary of the method: as §5
[15] = test system: WI-38; experiment: Induction of apoptosis in human WI38 cells at 20 to 60 uM incubated for 24 hrs by annexin V-FITC and PI staining based flow cytometric analysis; format: cell-based; conditions: wi-38, 24 h; summary of the method: as §3
[16] = test system: MCF7; experiment: Induction of DNA fragmentation in human MCF7 cells assessed as formation of polynuclear fragmentation at 40 to 60 uM incubated for 12 hrs by DAPI staining based fluorescence microscopic method; format: functional, cell-based; summary of the method: as §5
[17] = test system: MDA-MB-468; experiment: Induction of mitochondrial ROS production in human MDA-MB-468 cells at 40 to 60 uM incubated for 24 hrs by MitoSox red dye based fluorescence microscopic method; format: functional, cell-based
Summary of the method: (§7)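 MitoSOX Red, a live-cell mitochondria-targeted superoxide probe, after exposure to 40 and 60 µM; read by fluorescence microscopy and spectrophotometric fluorescence intensity; H2O2 positive control.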

[18] = test system: MCF7; experiment: Antiproliferative activity against human MCF7 cells incubated for 24 hrs by MTT assay; format: functional; conditions: MCF7, 24 h, read-out: LD50 (the source's name); summary of the method: as §1
[19] = test system: MDA-MB-468; experiment: Induction of DNA fragmentation in human MDA-MB-468 cells assessed as apoptotic cells at 40 to 60 uM incubated for 12 hrs by DAPI staining based fluorescence microscopic method; format: functional, cell-based; summary of the method: as §5
[20] = test system: MDA-MB-468; experiment: Induction of ROS production in human MDA-MB-468 cells assessed as increase in green intensity incubated for 12 hrs by DCFDA staining based microscopic analysis; format: functional, cell-based
Summary of the method: (§8)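 Cells exposed to 0, 20, 40 and 60 µM for 12 h, then loaded with DCFDA (100 µM) for 30 min; green fluorescence assessed by microscopy with image quantitation, plus spectrophotometric fluorescence intensity; H2O2 positive control.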

[21] = test system: MCF7; experiment: Induction of DNA fragmentation in human MCF7 cells assessed as apoptotic cells at 40 to 60 uM incubated for 12 hrs by DAPI staining based fluorescence microscopic method; format: functional, cell-based; summary of the method: as §5
[22] = test system: MDA-MB-468; experiment: Induction of cell cycle arrest in human MDA-MB-468 cells assessed as increase in accumulation at sub G1 phase at 60 uM by PI staining based FACS analysis relative to control; format: functional; summary of the method: as §6
[23] = test system: MCF7; experiment: Induction of apoptosis in human MCF7 cells assessed as increase in apoptotic cells incubated for 24 hrs by annexin V-FITC and PI staining based flow cytometric analysis; format: functional, cell-based; summary of the method: as §3
[24] = test system: MCF7; experiment: Induction of apoptosis in human MCF7 cells assessed as increase in apoptotic cells at 60 uM incubated for 24 hrs by annexin V-FITC and PI staining based flow cytometric analysis relative to control; format: functional; summary of the method: as §3
[25] = test system: MCF7; experiment: Induction of mitochondrial ROS production in human MCF7 cells at 40 to 60 uM incubated for 24 hrs by MitoSox red dye based fluorescence microscopic method; format: functional, cell-based; summary of the method: as §7
[26] = Selectivity index, ratio of LD50 for human WI38 cells to LD50 for human MCF7 cells; format: toxicity; conditions: WI38 cells and MCF7 cells, read-out: Selectivity Index; summary of the method: as §4
[27] = test system: MCF7; experiment: Induction of ROS production in human MCF7 cells assessed as increase in green intensity incubated for 12 hrs by DCFDA staining based microscopic analysis; format: functional, cell-based; summary of the method: as §8

## CN(C)c1ccc(/C=C/C(=O)c2ccc(OCc3cn([C@@H]4O[C@H](CO)[C@@H](O)[C@H](O)[C@H]4O)nn3)cc2)cc1
[1]
  CC50 at 24 h: 59 µM
[2]
  Activity: Dose-dependent effect
[3]
  Activity: Active
[4]
  Activity: Dose-dependent effect
[5]
  selectivity ratio: 2.11
[6]
  Activity: Active
[7]
  Activity: Active
[8]
  Activity: Active
[9]
  CC50: 28 µM
[10]
  Activity: 60%
[11]
  Activity: 78%
[12]
  Activity: Dose-dependent effect
[13]
  Activity: 67%
[14]
  Activity: 72%
[15]
  Activity: Non-Toxic
[16]
  Activity: Active
[17]
  Activity: Active
[18]
  CC50: 31 µM
[19]
  Activity: Active
[20]
  Activity: Dose-dependent effect
[21]
  Activity: Active
[22]
  Activity: 62%
[23]
  Activity: Dose-dependent effect
[24]
  Activity: 63%
[25]
  Activity: Active
[26]
  selectivity ratio: 1.9
[27]
  Activity: Dose-dependent effect

From ChEMBL document CHEMBL4396949, “Anti-cancer potential of novel glycosylated 1,4-substituted triazolylchalcone derivatives” (Bioorg Med Chem Lett, 2019)
